# Assay outcomes: PubChem, The Scripps Research Institute Molecular Screening Center
# NPY-Y2 PAM-ag – human NPY-Y2 potentiation or agonism, primary screen; P49146; cells expressing NPY-Y2, potentiator/agonist read-out; activation, % at 3.6 µM; hit rate 0.45% among 220,000; in the data active = activation above about 27%;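 also: cells stimulated with NPY near EC25 plus isoproterenol at EC100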
# Target sequence (P49146 whole entry, looked up): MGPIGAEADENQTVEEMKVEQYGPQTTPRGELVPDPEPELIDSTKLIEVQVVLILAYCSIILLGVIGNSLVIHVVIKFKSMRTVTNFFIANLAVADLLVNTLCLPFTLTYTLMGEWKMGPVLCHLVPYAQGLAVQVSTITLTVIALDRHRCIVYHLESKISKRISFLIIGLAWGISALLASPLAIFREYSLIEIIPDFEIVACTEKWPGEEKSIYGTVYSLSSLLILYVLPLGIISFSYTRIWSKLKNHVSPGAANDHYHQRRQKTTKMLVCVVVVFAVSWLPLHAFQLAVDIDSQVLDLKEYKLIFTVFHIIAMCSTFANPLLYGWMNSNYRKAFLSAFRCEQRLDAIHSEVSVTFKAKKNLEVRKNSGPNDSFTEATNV
# NPY-Y2 antag – blocks the human neuropeptide Y Y2 receptor; P49146; NPY-Y2 expressing cells, antagonist mode; inhibition, % at 2.7 µM; hit rate 0.99% among 140,000; in the data active = inhibition above about 17%
# NPY1 pot ag – potentiators or agonists of human neuropeptide Y receptor Y1; P25929; NPY-Y1 expressing cells, potentiator/agonist activation; activation, % at 3.6 µM; hit rate 0.37% among 220,000; AID 1304; in the data active = activation above about 33%, passing the limit was not always enough;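 also: cells stimulated with NPY at EC10 then isoproterenol at EC100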
# NPY Y1 blocker – antagonists of human neuropeptide Y receptor Y1; hit rate 1% among 200,000; HEK293-CNG Y1 cells, membrane potential fluorescence; NPY at EC95, then isoproterenol; inhibition, % at 3.6 µM; P25929; AID 1040;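 active = inhibition above the campaign mean inhibition of all tested compounds plus 3 SD, cut at about 20% in these data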
#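 System: HEK293 cells with Y1 receptor plus CNG channel / Probe or stimulus: NPY 25 nM then isoproterenol 1 µM plus Ro 20-1724 25 µM / Compound: one concentration, 3.6 µM, in 0.4% DMSO / Schedule: compound incubation 1 h at room temperature, readout 45 min post-stimulation / Measured by: membrane potential fluorescence / Read-out: % inhibition of NPY effect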
# Hits are given with their value; n = inactive; x = no result given. Rows were chosen to be rich in hits. Some 1.9% of all compounds tested hit in one or more screens of this group.
SMILES,NPY-Y2 PAM-ag,NPY-Y2 antag,NPY1 pot ag,NPY Y1 blocker
COC(=O)/C(=N/Nc1ccccc1)N1CCCc2ccccc21,n,22,n,29
COc1cc(NC(=O)Cn2c(=O)n(-c3cccc(C)c3)c(=O)c3c(C)c(C)sc32)cc(OC)c1,n,n,n,n
Cc1ccc(-c2nc(C#N)c(NCc3cccc4c3OCO4)o2)cc1,n,22,n,28
CCN(CC)c1nc2ccccc2c(N)c1-c1ccccc1,n,23,n,29
CCC(C)NS(=O)(=O)c1ccc(S(=O)(=O)N(CCc2ccc(OC)c(OC)c2)Cc2cccs2)cc1 (centres undefined),n,31,n,35
Cc1cccc(NC(=S)NCC(c2cccnc2)N(C)C)c1 (centres undefined),n,n,n,n
CCOC(=O)CSc1nc2c(sc(=S)n2Cc2ccco2)c(=O)n1-c1ccccc1,n,36,n,60
Cn1c(=O)n(Cc2ccccc2Br)c2ccccc21,n,x,n,n
COc1ccc(C(C(=O)NC2CCCCC2)N(C(=O)CCl)c2cccc(Cl)c2)cc1 (centres undefined),n,n,n,n
COC(=O)NC(C)N1C(=O)C2C3C=CC(C3)C2C1=O (centres undefined),n,x,n,n
COc1ccc(Nc2nccc(N(C)C)c2C#N)cc1,n,x,n,n
Cc1ccc2cc(CN(CCN(C)C)C(=S)Nc3ccccc3)c(=O)[nH]c2c1C,n,x,n,n
COc1ccccc1CNCC(O)(c1ccc(Cl)cc1)c1ccc(Cl)cc1,n,21.2,n,20.9
Cc1ccc(-c2noc(CSc3nnc(Cc4ccccc4)n3-c3ccc(Cl)cc3)n2)cc1,n,25,n,21
CC(C)Cn1cnc2c(c(-c3ccccc3)c(-c3ccccc3)n2Cc2ccco2)c1=N,n,76,n,40
Nc1nc(-c2ccc3c(c2)OCCO3)cs1,n,n,n,20.4
CCOC(=O)C(=CNNc1cccc(Cl)c1)C(=O)OCC,53.7,x,61.5,x
C/C(=C\C(=O)c1ccc(Br)cc1)NCc1ccc2c(c1)OCO2,n,n,n,20.8
S=c1[nH]nc(COc2ccccc2)n1/N=C/c1ccncc1,n,x,n,n
CCOc1ccc2c(c1)-c1c(ssc1=S)C(C)(C)N2C(=O)CSC1=NCCS1,40,n,49,n
CCOc1ccc(OCCSc2nnnn2-c2ccccc2)cc1,n,n,n,n
Clc1ccc(CN2C3=NCCN3c3ccccc32)cc1Cl,n,18,n,39
COc1ccccc1N(C(=O)c1snc(C(N)=O)c1N)C(C(=O)NC1CCCC1)c1ccco1 (centres undefined),n,20,n,27
O=C(NNC(=S)Nc1ccc(F)cc1)C1[C@H]2CCCC[C@@H]12 (some centres undefined),n,x,n,x
CCn1c(O)c(N=NC(=O)c2ccc(CSc3nncn3C)cc2)c2ccccc21,n,n,n,n
SMILES,NPY-Y2 PAM-ag,NPY-Y2 antag,NPY1 pot ag,NPY Y1 blocker
CS(=O)(=O)c1ccc2nc(N)sc2c1,n,n,41,n
O=C(c1ccc(F)cc1)N1CCN=C1c1ccccc1,n,n,n,n
CC(NC(=O)c1cccs1)c1n[nH]c(=S)n1C (centres undefined),n,n,n,n
CCN(CC)CCC(=O)NC(C)(C)Cc1ccc(O)cc1,n,n,37,n
O=C(c1cccc(C(F)(F)F)c1)C1CCCN(Cc2cccc(OCCO)c2)C1 (centres undefined),n,x,n,n
CC(=O)c1cnn(-c2ccccc2)c1C,n,x,n,n
Cc1csc(/C(=N/OC(=O)c2ccco2)C(N)=O)n1,n,x,n,x
Fc1cccc(Cc2noc(CN3CCCN(C4Cc5ccccc5C4)CC3)n2)c1,n,x,n,21.5
CC(=O)Nc1ccc(S(=O)(=O)NC2=C(N3CCN(Cc4ccccc4)CC3)C(=O)c3ccccc3C2=O)cc1,n,n,n,n
O=C(O)CCCCCNC(=O)C(=O)C1C(=O)Nc2ccccc21 (centres undefined),n,x,n,x
COc1ccc2c(c1)C=C(C(=O)OCc1cccnc1)CO2,n,x,n,n
NC(=O)c1c(/N=C/c2cccs2)sc2c1CCCC2,n,x,n,x
N#CCCN1CCCc2cc(N=Nc3ccc(C(F)(F)F)cc3)ccc21,54,x,73,x
CCC(=O)N1CCN(c2ccc(Cl)cc2NC(=O)c2ccc(Br)o2)CC1,n,17.4,n,n
Cc1cc(Nc2cccc(F)c2)nc(-c2ccccc2O)n1,42.4,n,39.8,n
COc1ccc(-c2nc(C#N)c(NCc3ccc(C)cc3)o2)cc1OC,n,27,n,n
COc1ccc(CNCc2cccc(Oc3ccccc3)c2)cc1,n,x,n,21
Cc1cccc(-c2nc(=S)c3c(n2Cc2ccco2)CCCC3)c1,n,21.9,n,24.9
CCOC(=O)C(Cc1ccccc1)C(=O)Nc1cccc(C)c1 (centres undefined),n,n,n,n
O=C(O)CCC(=O)Nc1nc(-c2ccccc2)cs1,n,22.3,n,n
COc1ccccc1C1CCCN1Cc1nc(-c2ccc(C)s2)oc1C (centres undefined),n,x,n,n
NC(=O)c1ccccc1OC1CCC1,n,x,n,x
O=C(NCCC1=CCCCC1)C(c1ccccc1)c1ccccc1,n,n,n,27.7
O=C(Nc1ccccc1F)Nc1ccc([N+](=O)[O-])cc1Cl,n,x,n,n
COc1ccc2c(CCNC(=O)c3ccc([N+](=O)[O-])cc3)c[nH]c2c1,n,x,n,n
SMILES,NPY-Y2 PAM-ag,NPY-Y2 antag,NPY1 pot ag,NPY Y1 blocker
CC1CCC(C(C)C)C(OC(=O)Cn2c(-c3ccccc3)[n+](C)c3ccccc32)C1 (centres undefined),n,80.2,n,112.1
CCn1cc(CN(C)S(=O)(=O)c2cccc([N+](=O)[O-])c2)cn1,n,x,n,n
COc1ccc(C)cc1NC(=O)C1CC(=O)N(Cc2ccco2)C1 (centres undefined),n,n,n,n
CCCCCOc1ccc(Br)cc1/C(C)=N/NC1=NCCN1,n,54,n,27
CCOC(=O)Cn1nnc2c(sc3nc4c(c(-c5ccc(Cl)cc5)c32)CCC4)c1=O,n,22,n,n
CC(C)Nc1nc(Cl)nc(N(C#N)CN2C(=O)c3ccccc3S2(=O)=O)n1,n,x,n,x
Cc1ccc(C#CC[N+]2(CC#Cc3ccc(C)cc3)CCCCC2)cc1,n,20,n,27
CC(=O)/C=C1\N(C)c2ccc(C)cc2C1(C)C,n,x,n,n
Cc1ccc(-c2nc(=S)c3c(n2Cc2ccco2)CCCC3)cc1,n,n,n,21.4
CC1=CC(C)(C)N(C(=O)CSc2nnc(N)s2)c2c(C)cc(C)cc21,n,n,70,n
O=C(/C=C/c1ccc2c(c1)OCO2)NCCSCc1ccc(Cl)cc1,n,23,n,37
O=C(Cc1cccc(C(F)(F)F)c1)Nc1ccccc1,n,x,n,n
